ChEMBL document CHEMBL1136784, “Synthesis and biological evaluation of 14-alkoxymorphinans. 18. N-substituted 14-phenylpropyloxymorphinan-6-ones with unanticipated agonist properties: extending the scope of common structure-activity relationships” (J Med Chem, 2003)
Where “and” joins values, the source holds several entries; their conditions need not be identical. Equal values may be shown once.

Columns and labels:
[1] = molecular target: Delta-type opioid receptor (Rattus norvegicus, UniProt P33533); experiment: In vitro binding affinity at opioid receptor delta 1 was determined in C6 rat glioma cells using [3H]Ile5,6 deltorphin II; format: cell-based
Delta-type opioid receptor, sequence (P33533 whole entry): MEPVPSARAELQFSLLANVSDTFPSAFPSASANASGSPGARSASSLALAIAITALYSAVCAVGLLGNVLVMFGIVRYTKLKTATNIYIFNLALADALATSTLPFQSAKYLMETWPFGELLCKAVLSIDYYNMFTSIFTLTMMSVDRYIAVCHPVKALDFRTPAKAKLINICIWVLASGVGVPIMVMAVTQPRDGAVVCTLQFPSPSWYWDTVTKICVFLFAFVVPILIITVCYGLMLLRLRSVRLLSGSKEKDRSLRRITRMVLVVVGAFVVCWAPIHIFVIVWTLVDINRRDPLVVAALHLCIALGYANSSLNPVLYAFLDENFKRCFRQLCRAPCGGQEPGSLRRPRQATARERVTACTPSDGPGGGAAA

[2] = molecular target: Opioid receptors; mu and delta (Mus musculus) (UniProt P42866+P32300); experiment: In vivo antinociceptive activity was determined upon subcutaneous administration in the mouse paraphenylquinone writhing test; format: functional, organism-based
Opioid receptors; mu and delta (Mus musculus), sequence (P32300 whole entry, looked up): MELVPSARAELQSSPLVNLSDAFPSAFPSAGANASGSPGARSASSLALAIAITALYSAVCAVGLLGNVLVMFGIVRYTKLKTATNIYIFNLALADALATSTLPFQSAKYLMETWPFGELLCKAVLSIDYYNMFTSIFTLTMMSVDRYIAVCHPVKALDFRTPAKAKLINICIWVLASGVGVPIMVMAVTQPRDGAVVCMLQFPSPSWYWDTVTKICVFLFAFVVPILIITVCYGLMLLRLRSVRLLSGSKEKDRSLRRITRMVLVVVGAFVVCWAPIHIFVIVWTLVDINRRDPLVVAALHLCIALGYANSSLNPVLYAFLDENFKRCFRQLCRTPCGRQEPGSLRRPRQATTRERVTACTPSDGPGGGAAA
Opioid receptors; mu and delta (Mus musculus), sequence (P42866 whole entry, looked up): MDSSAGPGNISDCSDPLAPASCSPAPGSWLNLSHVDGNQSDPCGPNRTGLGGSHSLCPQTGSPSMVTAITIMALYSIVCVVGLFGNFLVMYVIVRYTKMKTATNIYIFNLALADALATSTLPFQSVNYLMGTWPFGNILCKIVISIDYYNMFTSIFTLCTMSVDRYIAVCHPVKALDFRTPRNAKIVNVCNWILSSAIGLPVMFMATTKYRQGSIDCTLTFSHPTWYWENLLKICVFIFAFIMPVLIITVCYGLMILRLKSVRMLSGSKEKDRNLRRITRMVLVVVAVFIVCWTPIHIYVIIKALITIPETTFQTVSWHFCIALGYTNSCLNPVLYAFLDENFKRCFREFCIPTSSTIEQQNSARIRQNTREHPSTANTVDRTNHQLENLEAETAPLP
How it was run: (§1)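 Male ICR mice weighing 20-30 g, each animal tested only once. Drugs were given subcutaneously at a minimum of 3 doses, with 6-10 mice per dose. Assay procedures followed earlier published methods and their modifications.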

[3] = molecular target: Kappa-type opioid receptor (Homo sapiens, UniProt P41145); experiment: biochemical; format: cell-based, CHO
Kappa-type opioid receptor, sequence (P41145 whole entry): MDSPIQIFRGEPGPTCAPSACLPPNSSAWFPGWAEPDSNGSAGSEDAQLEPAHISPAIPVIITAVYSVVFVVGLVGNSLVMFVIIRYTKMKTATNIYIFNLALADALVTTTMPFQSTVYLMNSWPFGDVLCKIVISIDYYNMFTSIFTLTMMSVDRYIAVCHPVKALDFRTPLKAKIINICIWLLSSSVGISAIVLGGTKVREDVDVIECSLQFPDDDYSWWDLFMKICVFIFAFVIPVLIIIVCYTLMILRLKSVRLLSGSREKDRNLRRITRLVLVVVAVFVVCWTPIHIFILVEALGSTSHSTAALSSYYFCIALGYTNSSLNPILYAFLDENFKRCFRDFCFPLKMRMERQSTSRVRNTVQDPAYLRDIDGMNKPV

[4] = Selectivity ratio was determined; set-up: reference not given here
Mu-type opioid receptor = Mu-type opioid receptor (Rattus norvegicus, UniProt P33535); experiment: In vitro binding affinity at opioid receptor mu 1 was determined in C6 rat glioma cells using [3H]DAMGO; format: cell-based
Mu-type opioid receptor, sequence (P33535 whole entry): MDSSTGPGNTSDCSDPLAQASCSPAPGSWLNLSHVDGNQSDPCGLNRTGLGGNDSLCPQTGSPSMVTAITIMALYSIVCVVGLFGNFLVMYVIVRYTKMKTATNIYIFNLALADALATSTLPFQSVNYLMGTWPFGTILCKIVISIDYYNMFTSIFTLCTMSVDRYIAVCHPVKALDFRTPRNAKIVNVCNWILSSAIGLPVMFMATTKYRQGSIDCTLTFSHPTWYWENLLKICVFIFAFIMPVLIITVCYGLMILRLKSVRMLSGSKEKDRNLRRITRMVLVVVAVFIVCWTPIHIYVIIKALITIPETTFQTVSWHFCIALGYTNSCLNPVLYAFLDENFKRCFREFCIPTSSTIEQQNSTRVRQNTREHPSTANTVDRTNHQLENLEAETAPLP

[5] = In vivo antinociceptive activity was determined upon subcutaneous administration in the mouse tail-flick test; format: functional; conditions: sc; how it was run: as §1

SMILES | Ki [1] [nM] | ED50 [2] [µg/kg] | Ki [3] [nM] | Ratio [4] | Ki (Mu-type opioid receptor) [nM] | ED50 [5] [µg/kg]
O=C1CC[C@@]2(OCCCc3ccccc3)[C@H]3Cc4ccc(O)c5c4[C@@]2(CCN3CC2CCCO2)[C@H]1O5 (stereo partly specified) | 0.09 | 2 | 0.08 | 0.4 and 0.45 | 0.2 | 7
O=C1CC[C@@]2(OCCCc3ccccc3)[C@H]3Cc4ccc(O)c5c4[C@@]2(CCN3CC2CCC2)[C@H]1O5 | 0.46 |  | 0.49 | 1.96 and 1.84 | 0.25 | 8
CN1CC[C@]23c4c5ccc(O)c4O[C@H]2[C@@H](O)C=C[C@H]3[C@H]1C5 [MORPHINE] |  | 400 |  |  |  | 1900
C=CCN1CC[C@]23c4c5ccc(O)c4O[C@H]2C(=O)CC[C@@]3(OCCCc2ccccc2)[C@H]1C5 | 0.26 |  | 0.11 |  |  | 6
COc1ccc2c3c1O[C@H]1C(=O)CC[C@@]4(OCCCc5ccccc5)[C@@H](C2)N(CC2CCCO2)CC[C@]314 (stereo partly specified) | 6.2 |  | 61.4 |  | 3.8 | 760
CCCN1CC[C@]23c4c5ccc(O)c4O[C@H]2C(=O)CC[C@@]3(OCCCc2ccccc2)[C@H]1C5 | 0.93 | 0.9 | 0.37 | 4.11 and 10.3 | 0.09 | 2
CO[C@@]12CCC(=O)[C@]3(C)Oc4c(O)ccc5c4[C@@]31CCN(C)[C@@H]2C5 | 40.9 | 9 | 304 |  | 0.023 | 30
O=C1CC[C@@]2(OCCCc3ccccc3)[C@H]3Cc4ccc(O)c5c4[C@@]2(CCN3CCc2ccccc2)[C@H]1O5 |  |  |  |  |  | 110
O=C1CC[C@@]2(OCCCc3ccccc3)[C@H]3Cc4ccc(O)c5c4[C@@]2(CCN3CC2CC2)[C@H]1O5 |  | 6 | 0.41 |  |  | 3
COc1ccc2c3c1O[C@H]1C(=O)CC[C@@]4(OCCCc5ccccc5)[C@@H](C2)N(CCc2ccccc2)CC[C@]314 |  |  |  |  |  | 80
